High-throughput results as filed in PubChem.
The list is not random: actives were taken first. Their share in the collection is about 1.6%.
LEDGF integ inh: blockers of LEDGF/p75-dependent integrase strand transfer – biochemical, TR-FRET, high throughput, primary screen. TR-FRET IN-LEDGF/p75 DNA integration, Eu/Cy5. inhibition, % at 3.7 µM. 0.64% of 370,000 active. AID 743269, 2014;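 active means inhibition above the screen-wide mean plus 3 SD, cut at about 13% in these data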;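 further: signal is the Cy5 over europium emission ratio at 671 and 618 nm; 0% = plate median of compound wells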
MBD2 DNA inh: inhibitors of MBD2 binding to methylated DNA, primary screen, biochemical, TR-FRET, DNA-binding domain, human; Methyl-CpG-binding domain protein 2 (Homo sapiens), Q9UBB5; MBD2 binding to methylated oligonucleotide; inhibition, % at 4.4 µM; 0.31% of 370,000 active; AID 686964, 2013; in the data active means inhibition above about 13%
UHRF1 binding: UHRF1 methylated DNA binding inhibitors, primary screen, counter-screen for MBD2 inhibitor project, biochemical, TR-FRET, human UHRF1, single concentration | inhibition, % at 4.4 µM | 0.75% of 370,000 active | UHRF1 binding to methylated oligo | E3 ubiquitin-protein ligase UHRF1 (Homo sapiens), Q96T88; in the data active means inhibition above about 21%;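 further: UHRF1 SRA domain binding a hemimethylated CpG hairpin DNA probe; 0% = median of test compound wells and 100% = reference inhibitor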
TDP2 inh: human TDP2 enzyme inhibitors, primary screen, biochemical, epi absorbance, recombinant enzyme; T5PNP hydrolysis, p-nitrophenol absorbance 415 nm; inhibition, % at 12.8 µM; 0.34% of 370,000 active; AID 720702, 2013;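 active means inhibition above the mean of all tested compounds plus 3 SD, set per campaign, cut at about 25% in these data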;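 further: 0% = DMSO with enzyme and 100% = buffer with substrate but no TDP2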
Target sequence (O95551 whole entry, looked up): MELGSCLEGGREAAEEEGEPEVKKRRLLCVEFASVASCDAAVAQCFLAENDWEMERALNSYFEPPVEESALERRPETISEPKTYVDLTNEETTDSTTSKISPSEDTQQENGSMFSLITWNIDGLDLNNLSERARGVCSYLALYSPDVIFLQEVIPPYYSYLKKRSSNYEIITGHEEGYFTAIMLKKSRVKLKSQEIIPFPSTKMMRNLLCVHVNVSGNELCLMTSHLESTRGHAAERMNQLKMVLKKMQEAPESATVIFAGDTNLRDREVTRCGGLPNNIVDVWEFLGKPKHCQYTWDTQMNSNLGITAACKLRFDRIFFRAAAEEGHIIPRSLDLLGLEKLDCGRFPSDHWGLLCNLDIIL
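Material: recombinant human TDP2; quantity: TDP2 enzyme at 120 nM final; medium: Tris-HCl pH 7.5 with MgCl2; compound: single concentration, 12.8 µM nominal, with 1% DMSO; incubation: 2 h enzyme incubation at 37 °C; signal: epi absorbance; measure: percent inhibition; benchmarks: high control without enzyme, low control DMSO plus TDP2; repeats: singlicate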
Numbers without * were called inactive.

SMILES	LEDGF integ inh	MBD2 DNA inh	UHRF1 binding	TDP2 inh
CN1CCC(=O)N([C@H](CSc2ccc(Br)cc2)c2ccccc2)CC1	-0.7	-0.7	-1.1	8.2
Cc1ccc(S(=O)(=O)NC(=O)Nc2ccc(N(C)C)cc2)cc1	26.5*	-2.5	4.1	11.0
CC1(OC(=O)CCc2ccccc2)C(=O)C=C2C=C(c3ccc(C#N)cc3)N(C3CCCCC3)C=C2C1=O (stereo not given)	0.8	-6.1	6.1	-12.2
Cc1ccc(/C=C/C(=O)Nc2ncc(C)s2)o1	4.3	-4.8	-2.1	12.9
Cc1ccc(SCC(=O)N2CCC(C(N)=O)CC2)cc1	-4.2	-5.9	-2.9	-5.2
C[C@@H]1COc2cc(NCCO)ccc2S(=O)(=O)N1	0.0	7.8	21.8*	1.6
C=CCNC(=O)C1CC(=O)N(c2ccc(OCc3ccccc3Cl)cc2)C1 (stereo not given)	3.4	-2.2	1.1	-7.5
Cc1ccc(C(=O)CSc2nnc3ccccn23)c(C)c1	-3.4	4.9	1.0	-3.8
Cc1ccc(C(Sc2ccccc2)C(Cn2cncn2)C(=O)c2ccccc2)cc1 (stereo not given)	-1.9	-2.8	0.1	4.4
COc1ccc(Cn2nnnc2CN2CCN(c3ccc(OC)cc3)CC2)cc1	0.1	-2.3	-2.9	20.2
CCc1ccc(O)c(CNCCNCc2cc(CC)ccc2O)c1	-2.9	-0.2	-1.6	-3.6
CN(Cc1ccncc1)C(=O)[C@@H]1CCCN1C(=O)[C@@H]1CCCN1	-3.8	4.5	21.7*	1.1
CCn1c(SCC(N)=O)nc2ccccc2c1=O	-1.6	4.4	25.0*	2.9
CC(NC(=O)CSc1nnc(-c2cccc(S(=O)(=O)N3CCCCC3)c2)o1)C12CC3CC(CC(C3)C1)C2 (stereo not given)	-2.8	-1.1	-0.9	2.0
COc1cc(Cl)c(C)cc1NC(=O)c1ccccc1NC(=O)CN1CCN(c2ccccn2)CC1	4.1	-9.0	-2.3	-2.7
N#CC1=C(S)N(c2ccccc2)C(c2ccc(-c3ccc(Cl)c(Cl)c3)o2)NC1=O (stereo not given)	6.2	-3.4	-7.4	25.8*
Cc1ccc2oc(Nc3nc(-c4ccccc4)cc(=O)[nH]3)nc2c1	-4.5	-7.2	75.0*	-4.1
O=C(c1ccc(S(=O)(=O)Nc2ccccc2Cl)cc1)N1CCOCC1	-1.1	-6.7	-0.1	0.6
COC(=O)C1=C(O)/C(=C\c2ccc(OCC(=O)Nc3ccccc3)cc2)N=C1C	-1.9	3.2	2.8	5.9
COc1ccc(NC(=O)Nc2c[nH]c(=O)[nH]c2=O)cc1	2.9	1.6	-3.5	2.9
COc1ccc(CN(C)CC2CCCN(CCc3ccccc3C)C2)cc1O (stereo not given)	0.7	4.3	0.0	-1.3
CC1=NN(c2ccccc2)C(=O)/C1=C/c1ccc(Cl)cc1	8.4	7.9	12.4	70.6*
COc1ccc(-c2nc3cc(C)c(Br)c(C)n3c2Cc2ccccc2C(F)(F)F)cc1OC	-2.0	7.4	24.5*	8.5
O=c1c2ccc(F)cc2sn1-c1ccccc1	0.4	1.2	87.6*	-1.3
COc1ccc(-c2nc(=S)c3c(n2Cc2cccnc2)CC(C)(C)OC3)cc1	-0.5	9.7	23.9*	7.6
SMILES	LEDGF integ inh	MBD2 DNA inh	UHRF1 binding	TDP2 inh
COc1cc(C(=S)N2CCOCC2)ccc1OC(=O)c1cccc(C)c1	-2.5	5.1	24.2*	-6.5
CN1CCc2cc3c(c4c2[C@H]1[C@H](O)c1ccccc1-4)OCO3	8.9	66.2*	35.0*	3.7
CC(=O)c1cccc(NC(=O)c2ccccc2N(C)S(=O)(=O)c2ccc(C)cc2)c1	0.2	1.6	2.8	-5.8
COc1ccc(Cc2nnc(NC(=O)C3CCCO3)s2)cc1OC (stereo not given)	-1.2	1.8	-0.6	-7.3
CCCc1nc2c(C)cc(Br)cn2c1Cc1cccc(Cl)c1	-0.5	8.6	23.6*	2.2
O=C(Nc1c(-c2ccccc2)[nH][nH]c1=O)c1ccco1	4.5	1.1	62.8*	23.6
O=C(CSc1nccc(=O)[nH]1)NCc1ccco1	2.0	1.8	33.5*	10.0
O=C(/C=C\Nc1cccc(F)c1)c1ccc2c(c1)OCO2	1.8	-3.7	0.1	7.9
CCOC(=O)C1=C(C)N(c2ccc(OC)cc2)C(=O)/C1=C\c1cccs1	1.8	7.8	24.9*	2.8
O=C(COc1cccnc1[N+](=O)[O-])N1CCN(C(=O)c2ccco2)CC1	-5.6	3.7	25.2*	-3.7
C[C@@H]1CN([C@@H](C)CO)S(=O)(=O)c2ccc(C#CC3CCCCC3)cc2O[C@@H]1CN(C)Cc1cccnc1	1.8	10.6	23.7*	-11.6
O=C(c1ccc(C(F)(F)F)cc1)N1CCC(=O)N(C(COCc2ccccc2)Cc2ccccc2)CC1 (stereo not given)	-1.7	-4.3	40.1*	-13.6
COc1ccc(S(=O)(=O)Nc2ccc3c(c2)C(=O)N([C@H](C)CO)C[C@H](C)[C@@H](CN(C)C(=O)Nc2ccc(F)cc2)OCCCC[C@H](C)O3)cc1	-3.9	-5.2	2.2	1.9
CCOC(=O)Cc1csc(NC(=O)CSc2nnc3ccccn23)n1	-0.6	-9.1	32.5*	-5.9
CCN(C(=O)COC(=O)c1ccccc1NCCO)c1cccc2ccccc12	-1.7	4.5	91.0*	-1.5
CC(C)(C)Cc1c(-c2ccc(Cl)cc2)nc2ccc(Br)cn12	-0.8	0.8	11.3	0.1
Clc1c(-c2ccccc2)nc2ccccn12	-7.6	6.1	1.4	-4.8
COCC(=O)Nc1c(C(=O)Nc2ccc3c(c2)OCO3)oc2ccccc12	-0.4	1.8	51.3*	-4.7
CSC(=NCc1ccc(F)cc1)NS(=O)(=O)c1cccs1	1.0	-2.8	41.3*	10.8
O=C1C=C(c2ccccc2Oc2ccccc2)C[C@@H](c2ccc(F)cc2)C1	3.9	10.9	21.8*	-3.1
CCCC(=O)Nc1cc(C)c2c(=O)oc3ccccc3c2n1	-4.5	0.7	0.4	-4.9
Cc1ccc(C)c(NC(=O)CN(C)C(=O)CN2C(=O)NC3(CCc4ccccc43)C2=O)c1 (stereo not given)	-0.5	-0.4	-1.8	0.9
CC1=C(C#N)C(=O)NC(=O)/C1=C/c1ccc(-c2ccc(S(N)(=O)=O)cc2)o1	1.4	20.5*	0.6	-2.3
O=C(Oc1cc2oc(=O)c3c(c2cc1Cl)CCCC3)c1ccco1	1.1	11.9	23.8*	4.4
O=S(=O)(c1ccc(Cl)cc1)N1CCC(n2cccc2)CC1	-0.4	3.3	0.6	11.0
COc1ccc(NC(=O)CSc2nnnn2C2CCCCC2)c(OC)c1	-9.0	3.0	7.0	-14.5
Cc1ccc(C(=O)CCC(=O)N2CCC(C(N)=O)CC2)cc1	4.7	-1.9	29.1*	8.5
COc1ccc(/C=N/N2C(=O)CSC2=S)cc1	0.9	-0.4	63.3*	0.6
